Experimental data of several laboratories.
Protocols differ between the studies behind these lines.
Cell line: A549
Observed: cell growth or viability

| SMILES | technique | time | notes | IC50 |
| --- | --- | --- | --- | --- |
| COc1cccc2c1C(=O)c1c(O)c3c(c(O)c1C2=O)C[C@@](O)(C(=O)CO)C[C@@H]3O[C@H]1C[C@H](N)[C@H](O)[C@H](C)O1 | MTT | 72 h |  | 2.7 µM |
| Cc1ccc2c(-c3cc4c(CNCc5cccnc5)cnc(C)c4o3)cc(=O)oc2c1C | MTT | 72 h |  | 36.4 µM |
| Cc1nc(Nc2ccc3c(c2)/C(=C/c2ccccc2C)C(=O)N3)c2ccccc2n1 | MTT |  |  | 18.2 µM |
| Cc1ncc(CN2CCN(Cc3ccccn3)CC2)c2cc(C(=O)c3ccc4c(c3)OCCO4)oc12 | MTT | 72 h |  | 57.2 µM |
| CNC(=O)c1cc(Oc2ccc(NC(=O)Nc3ccc(Cl)c(C(F)(F)F)c3)cc2)ccn1 | MTT | 72 h |  | 5.58 µM |
| C=C(F)C(=O)N1CCN(c2nc(OC[C@@H]3CCCN3C)nc3c2CCN(c2cccc4cccc(Cl)c24)C3)C[C@@H]1CC#N | ATP luminescence |  | 3D culture | > 1 µM |
| Cc1nc(Nc2ccc3c(c2)C(C)(C)C(=O)N3)c2ccccc2n1 | MTT |  |  | 3.21 µM |
| C[C@H](CCC(=O)O)[C@H]1CC[C@H]2[C@@H]3CC[C@@H]4C[C@H](O)CC[C@]4(C)[C@H]3CC[C@]12C | MTT | 72 h |  | 70 µM |
| O=C(C=Cc1ccccc1)Nc1cc(-c2ccnc(N3CCC(O)CC3)c2)ccn1 | MTT | 72 h |  | 0.085 µM |
| O=C(O)c1ccc2c(c1)nc(Nc1cccc(Cl)c1)c1ccncc12 | crystal violet | 48 h |  | 10.5 µM |
| Cc1nc(N(C)c2ccc3c(c2)/C(=C/c2ccccc2Cl)C(=O)N3C)c2ccccc2n1 | MTT |  |  | 7.68 µM |
| CN(C)C/C=C/C(=O)Nc1cc2c(Nc3ccc(F)c(Cl)c3)ncnc2cc1O[C@H]1CCOC1 | MTT | 72 h |  | 48.5 µM |
| Cc1nc(Nc2ccc3c(c2)/C(=C/c2ccccc2Cl)C(=O)N3)c2ccccc2n1 | MTT |  |  | 5.67 µM |
| Cc1ncc(CN2CCc3ccccc3C2)c2cc(C(=O)c3ccc4c(c3)OCCO4)oc12 | MTT | 72 h |  | 28.2 µM |
